This is an account of results in ChEMBL document CHEMBL1147081, “Structure of the deacetylase LpxC bound to the antibiotic CHIR-090: Time-dependent inhibition and specificity in ligand binding” (Proc Natl Acad Sci U S A, 2007).

SMILES strings stand for the structures. Calls of active or inactive are those of the source. No cut-off for these calls is given here.

Assay [1] relates to Rhizobium leguminosarum. Put plainly: Inhibition of Rhizobium leguminosarum LpxC at 0.5 uM.
Assay [2] concerns the target T1, UDP-3-O-acyl-N-acetylglucosamine deacetylase (Aquifex aeolicus (strain VF5)) (UniProt O67648).
T1 sequence (whole entry): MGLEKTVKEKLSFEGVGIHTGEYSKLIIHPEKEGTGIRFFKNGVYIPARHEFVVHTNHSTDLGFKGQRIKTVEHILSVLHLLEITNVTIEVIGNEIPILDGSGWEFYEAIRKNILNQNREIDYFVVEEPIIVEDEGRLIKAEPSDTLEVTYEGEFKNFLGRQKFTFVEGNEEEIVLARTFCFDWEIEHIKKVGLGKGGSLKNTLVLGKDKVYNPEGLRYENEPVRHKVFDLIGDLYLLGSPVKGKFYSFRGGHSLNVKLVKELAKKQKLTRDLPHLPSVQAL
As to the kind of experiment: Inhibition of Aquifex aeolicus LpxC.

Assay [3] concerns Rhizobium leguminosarum. As to the kind of experiment: Ratio of Kcat to Km of Rhizobium leguminosarum LpxC. The procedure, abridged:
(§1)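 Wild-type and site-directed mutant LpxC (E. coli, R. leguminosarum) expressed and purified, then assayed by a previously described method. Substrate was UDP-3-O-(R-3-hydroxymyristoyl)-N-acetylglucosamine, varied for Michaelis–Menten analysis. KM and kcat came from data sets pooling multiple independent experiments.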

For assay [4], the target named is T2, UDP-3-O-acyl-N-acetylglucosamine deacetylase (Escherichia coli K-12) (UniProt P0A725).
T2 sequence (whole entry): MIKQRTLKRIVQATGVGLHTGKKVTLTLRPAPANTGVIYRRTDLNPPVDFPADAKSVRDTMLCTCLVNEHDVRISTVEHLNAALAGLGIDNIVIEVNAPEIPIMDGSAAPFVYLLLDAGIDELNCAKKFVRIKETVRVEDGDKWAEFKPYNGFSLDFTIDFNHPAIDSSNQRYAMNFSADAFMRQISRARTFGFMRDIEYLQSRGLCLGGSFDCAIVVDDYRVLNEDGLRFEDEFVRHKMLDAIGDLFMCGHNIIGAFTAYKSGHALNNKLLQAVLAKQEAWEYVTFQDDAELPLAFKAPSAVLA
As to the kind of experiment: Inhibition of Escherichia coli LpxC at 4 nM.

Assay [5] deals with Rhizobium leguminosarum. As to the kind of experiment: Activity of Rhizobium leguminosarum LpxC. The gist of the method: as §1

Usually inhibition stands for the percentage by which the read-out fell short of the control. Read a high inhibition as strong suppression. For orientation: kcat/Km means the turnover number divided by the Michaelis constant. The Km is the concentration of substrate that gives half-maximal velocity. In general, kcat refers to the maximal rate divided by the concentration of active sites.

Consider `C[C@@H](O)[C@H](NC(=O)c1ccc(C#Cc2ccc(CN3CCOCC3)cc2)cc1)C(=O)NO`, for which the inhibition in assay [1] stood at 50%. Further, the result in assay [2] was Active. Moreover, in assay [3], the kcat/Km is 3.5 10^6/M/s. In addition, the inhibition in assay [4] was > 75%. In assay [5], the Km is 4.8 µM and the kcat came to 1.7 s⁻¹.
